Experimental data reported in ChEMBL document CHEMBL1152702, “Synthesis and biological evaluation of some new 1,4-dihydropyridines containing different ester substitute and diethyl carbamoyl group as anti-tubercular agents” (Bioorg Med Chem, 2009).
In brackets after ≈: the same amount, converted by molar mass.

Legend:
[1] = system: Mycobacterium tuberculosis; assay: Antimycobacterial activity against Mycobacterium tuberculosis H37Rv ATCC 27294 after 21 days by agar proportion method; format: functional; conditions: 504 h
Method in brief: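 Agar proportion method on Middlebrook 7H10 with glycerol and OADC, compounds added from DMSO solutions at […]. H37Rv was grown in 7H9 broth at 37 °C for 4–7 days and adjusted to McFarland no. 1. The 10^-2 and 10^-4 dilutions were the inocula. MIC was read after 21 days at 37 °C under 5–7% CO₂.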

[2] = Antagonist activity at calcium channel in guinea pig ileum assessed as inhibition of KCl-induced contraction of ileal longitudinal smooth muscle pretreated 15 mins before KCl challenge; format: functional, tissue-based; conditions: Cavia porcellus

Row | SMILES | MIC [1] [µM] | IC50 [2] [µM]
1 | CCN(CC)C(=O)C1=C(C)NC(C)=C(C(=O)OCCCCCc2ccccc2)C1c1ncc([N+](=O)[O-])n1C (stereo not drawn) | 2 (≈ 1.05 µg/mL) | 24
2 | CCCCOC(=O)C1=C(C)NC(C)=C(C(=O)N(CC)CC)C1c1ncc([N+](=O)[O-])n1C (stereo not drawn) | 1 (≈ 0.434 µg/mL) | 8.57
3 | CCN(CC)C(=O)C1=C(C)NC(C)=C(C(=O)OCc2ccccc2)C1c1ncc([N+](=O)[O-])n1C (stereo not drawn) | 1 (≈ 0.468 µg/mL) | 4.2
4 | CCN(CC)C(=O)C1=C(C)NC(C)=C(C(=O)OCCCc2ccccc2)C1c1ncc([N+](=O)[O-])n1C (stereo not drawn) | 1 (≈ 0.496 µg/mL) | 2.7
5 | CCCOC(=O)C1=C(C)NC(C)=C(C(=O)N(CC)CC)C1c1ncc([N+](=O)[O-])n1C (stereo not drawn) | 2 (≈ 0.839 µg/mL) | 12
6 | CCN(CC)C(=O)C1=C(C)NC(C)=C(C(=O)OC)C1c1ncc([N+](=O)[O-])n1C (stereo not drawn) | > 500 | 32.2
7 | CCN(CC)C(=O)C1=C(C)NC(C)=C(C(=O)OC(C)C)C1c1ncc([N+](=O)[O-])n1C (stereo not drawn) | > 500 | 18.8
8 | CCN(CC)C(=O)C1=C(C)NC(C)=C(C(=O)OCCc2ccccc2)C1c1ncc([N+](=O)[O-])n1C (stereo not drawn) | 1 (≈ 0.482 µg/mL) | 2.4
9 | CCN(CC)C(=O)C1=C(C)NC(C)=C(C(=O)OCCCCc2ccccc2)C1c1ncc([N+](=O)[O-])n1C (stereo not drawn) | 2 (≈ 1.02 µg/mL) | 3.5
10 | CCOC(=O)C1=C(C)NC(C)=C(C(=O)N(CC)CC)C1c1ncc([N+](=O)[O-])n1C (stereo not drawn) | 250 (≈ 101 µg/mL) | 29.7
11 | NNC(=O)c1ccncc1 [ISONIAZID] | 1 (≈ 0.137 µg/mL) | 
12 | COC(=O)C1=C(C)NC(C)=C(C(=O)OC)C1c1ccccc1[N+](=O)[O-] [NIFEDIPINE] |  | 0.00107
13 | CO[C@H]1/C=C/O[C@@]2(C)Oc3c(C)c(O)c4c(O)c(c(/C=N/N5CCN(C)CC5)c(O)c4c3C2=O)NC(=O)/C(C)=C\C=C\[C@H](C)[C@H](O)[C@@H](C)[C@@H](O)[C@@H](C)[C@H](OC(C)=O)[C@@H]1C [RIFAMPIN] | 1 (≈ 0.823 µg/mL) | 
